Results taken from ChEMBL document CHEMBL1156154, “Heterocyclic fused pyridone carboxylic acid M(1) positive allosteric modulators” (Bioorg Med Chem Lett, 2010).
The source made the active and inactive calls. The calls are words filed in the database; no cut-off is given here.

Experiments:
[1] = target: T1, Muscarinic acetylcholine receptor M1 (Homo sapiens) (UniProt P11229); test: Positive allosteric modulator activity at human muscarinic M1 receptor expressed in CHO cells assessed as effect on acetylcholine-induced intracellular calcium mobilization by FLIPR assay; format: functional, cell-based
T1 sequence (whole entry): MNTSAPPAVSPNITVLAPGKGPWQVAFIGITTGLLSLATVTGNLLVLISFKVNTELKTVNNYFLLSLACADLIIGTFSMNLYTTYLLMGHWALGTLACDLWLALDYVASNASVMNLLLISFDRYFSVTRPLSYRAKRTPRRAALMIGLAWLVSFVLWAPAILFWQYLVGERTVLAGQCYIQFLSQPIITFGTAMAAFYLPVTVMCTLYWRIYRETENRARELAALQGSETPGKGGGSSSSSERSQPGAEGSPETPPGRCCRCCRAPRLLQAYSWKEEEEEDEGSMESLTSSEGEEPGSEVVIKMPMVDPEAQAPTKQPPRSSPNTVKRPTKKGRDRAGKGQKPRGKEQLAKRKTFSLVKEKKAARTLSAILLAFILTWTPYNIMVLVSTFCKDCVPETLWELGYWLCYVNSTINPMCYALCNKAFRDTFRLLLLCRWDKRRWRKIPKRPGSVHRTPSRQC
Procedure, shortened: (§1)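 CHO cells expressing human M1 were run with an EC20 concentration of acetylcholine. Calcium mobilization was read on a FLIPR384. Potency is reported as the inflection point. Percent max is the compound plus EC20 ACh response relative to the maximal acetylcholine effect.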

[2] = target: T2, Muscarinic acetylcholine receptor M2 (Homo sapiens) (UniProt P08172); test: Positive allosteric modulator activity at human muscarinic acetylcholine M2 receptor expressed in CHO cells assessed as effect on acetylcholine-induced intracellular calcium mobilization by FLIPR assay; format: functional, cell-based
T2 sequence (whole entry): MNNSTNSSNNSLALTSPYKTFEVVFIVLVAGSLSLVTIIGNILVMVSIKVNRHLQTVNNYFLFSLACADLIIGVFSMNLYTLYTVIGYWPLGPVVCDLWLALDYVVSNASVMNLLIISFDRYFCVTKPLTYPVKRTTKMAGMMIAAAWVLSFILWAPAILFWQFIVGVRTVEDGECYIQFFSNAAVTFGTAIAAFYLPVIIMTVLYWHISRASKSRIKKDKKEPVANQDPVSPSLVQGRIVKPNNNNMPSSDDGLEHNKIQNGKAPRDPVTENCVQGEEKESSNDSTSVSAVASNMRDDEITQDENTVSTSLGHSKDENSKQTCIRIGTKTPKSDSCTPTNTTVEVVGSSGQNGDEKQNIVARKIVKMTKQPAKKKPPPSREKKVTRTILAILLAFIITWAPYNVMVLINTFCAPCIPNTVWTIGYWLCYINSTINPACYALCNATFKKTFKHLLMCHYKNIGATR

[3] = target: Muscarinic acetylcholine receptor M3 (Homo sapiens) (UniProt P20309); test: Positive allosteric modulator activity at human muscarinic M3 receptor expressed in CHO cells assessed as effect on acetylcholine-induced intracellular calcium mobilization by FLIPR assay; format: functional, cell-based
[4] = target: T3, Muscarinic acetylcholine receptor M4 (Homo sapiens) (UniProt P08173); test: Positive allosteric modulator activity at human muscarinic M4 receptor expressed in CHO cells assessed as effect on acetylcholine-induced intracellular calcium mobilization by FLIPR assay; format: functional, cell-based
T3 sequence (whole entry): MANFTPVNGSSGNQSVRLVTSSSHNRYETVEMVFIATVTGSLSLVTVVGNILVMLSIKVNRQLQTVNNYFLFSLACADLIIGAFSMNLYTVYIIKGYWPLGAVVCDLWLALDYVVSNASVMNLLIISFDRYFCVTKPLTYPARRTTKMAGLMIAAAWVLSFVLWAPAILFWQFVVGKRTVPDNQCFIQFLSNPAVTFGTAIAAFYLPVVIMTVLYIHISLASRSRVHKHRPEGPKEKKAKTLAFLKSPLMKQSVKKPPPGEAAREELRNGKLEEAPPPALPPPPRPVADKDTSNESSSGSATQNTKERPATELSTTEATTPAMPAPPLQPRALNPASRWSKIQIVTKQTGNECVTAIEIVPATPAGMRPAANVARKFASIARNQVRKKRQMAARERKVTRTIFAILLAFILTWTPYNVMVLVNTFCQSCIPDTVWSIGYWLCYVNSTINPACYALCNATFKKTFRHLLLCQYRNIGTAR

[5] = target: T1, Muscarinic acetylcholine receptor M1 (Homo sapiens); test: Positive allosteric modulator activity at human muscarinic M1 receptor expressed in CHO cells assessed as effect on acetylcholine-induced intracellular calcium mobilization by FLIPR assay relative to acetylcholine; format: functional, cell-based; procedure, shortened: as §1
[6] = Plasma protein binding in human serum by equilibrium dialysis method
[7] = Plasma protein binding in rat serum by equilibrium dialysis method

Chain of Muscarinic acetylcholine receptor M3 (Homo sapiens) (P20309 whole entry, looked up): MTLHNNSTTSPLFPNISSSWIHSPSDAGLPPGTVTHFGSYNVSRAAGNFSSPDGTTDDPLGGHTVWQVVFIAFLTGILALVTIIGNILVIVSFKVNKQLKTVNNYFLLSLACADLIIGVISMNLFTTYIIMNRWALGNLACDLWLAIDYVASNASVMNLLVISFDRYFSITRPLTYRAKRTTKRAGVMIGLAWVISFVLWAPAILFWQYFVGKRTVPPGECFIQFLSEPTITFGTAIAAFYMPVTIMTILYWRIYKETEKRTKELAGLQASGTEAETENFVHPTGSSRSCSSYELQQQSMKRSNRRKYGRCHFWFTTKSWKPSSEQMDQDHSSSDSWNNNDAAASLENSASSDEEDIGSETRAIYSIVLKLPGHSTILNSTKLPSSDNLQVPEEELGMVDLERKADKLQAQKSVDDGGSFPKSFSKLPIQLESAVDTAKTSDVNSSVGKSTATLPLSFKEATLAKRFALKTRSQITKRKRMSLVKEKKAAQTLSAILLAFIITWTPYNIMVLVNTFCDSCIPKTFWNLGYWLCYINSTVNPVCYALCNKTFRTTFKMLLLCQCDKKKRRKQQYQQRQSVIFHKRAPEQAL

Compound	IP [1] [µM]	Activity [2]	Activity [3]	Activity [4]	Emax [5] [%]	fraction unbound [6]	fraction unbound [7]
Cn1cc(-c2ccc(Cn3cc(C(=O)O)c(=O)c4sccc43)cc2)cn1	0.15	inactive	inactive	inactive		0.066	0.009
O=C(O)c1cn(Cc2ccc(-c3ccnc(Cl)c3)cn2)c2ccsc2c1=O	0.81	inactive	inactive	inactive			
Cc1ccn(-c2ccc(Cn3cc(C(=O)O)c(=O)c4cccnc43)cc2)n1	0.56	inactive	inactive	inactive		0.012	
O=C(O)c1cn(Cc2ccc(-n3cccn3)cc2)c2ncccc2c1=O	0.81	inactive	inactive	inactive		0.061	0.048
Cc1ccnn1-c1ccc(Cn2cc(C(=O)O)c(=O)c3ccncc32)cc1	13	inactive	inactive	inactive			
O=C(O)c1cn(Cc2ccc(-c3ccccc3)cc2)c2cnccc2c1=O	0.43	inactive	inactive	inactive	62		
Cc1ccn(-c2ccc(Cn3cc(C(=O)O)c(=O)c4sccc43)cc2)n1	0.51	inactive	inactive	inactive			
CN(C)c1ccc(-c2ccc(Cn3cc(C(=O)O)c(=O)c4sccc43)nc2)cn1	0.5	inactive	inactive	inactive			
O=C(O)c1cn(Cc2ccc(-n3cccn3)cc2)c2cnccc2c1=O	1.14	inactive	inactive	inactive			
Cc1cn(-c2ccc(Cn3cc(C(=O)O)c(=O)c4ccncc43)cc2)cn1	1.03	inactive	inactive	inactive			
O=C(O)c1cn(Cc2ccc(-c3ccccc3)cc2)c2ccncc2c1=O	> 100	inactive	inactive	inactive	4		
O=C(O)c1cn(Cc2ccc(-c3cccnc3)cc2)c2ccsc2c1=O	0.57	inactive	inactive	inactive			
Cc1cn(-c2ccc(Cn3cc(C(=O)O)c(=O)c4cccnc43)cc2)cn1	0.34	inactive	inactive	inactive		0.233	0.052
O=C(O)c1cn(Cc2ccc(-c3ccccc3)cc2)c2ccccc2c1=O	0.21	inactive	inactive	inactive	92		
O=C(O)c1cn(Cc2ccc(-c3ccncc3)cc2)c2ccsc2c1=O	0.6	inactive	inactive	inactive			
O=C(O)c1cn(Cc2ccc(-c3ccsc3)cn2)c2ccsc2c1=O	1.66	inactive	inactive	inactive			
O=C(O)c1cn(Cc2ccc(-n3ccnc3)cc2)c2ccsc2c1=O	0.24	inactive	inactive	inactive		0.199	0.259
COc1ccc(-c2ccc(Cn3cc(C(=O)O)c(=O)c4sccc43)nc2)cn1	2	inactive	inactive	inactive			
Nc1cccc(-c2ccc(Cn3cc(C(=O)O)c(=O)c4sccc43)nc2)c1	0.038	inactive	inactive	inactive		0.117	0.099
O=C(O)c1cn(Cc2ccc(-c3cccnc3)cn2)c2ccsc2c1=O	1.05	inactive	inactive	inactive			
Cc1ccnn1-c1ccc(Cn2cc(C(=O)O)c(=O)c3cccnc32)cc1	17.9	inactive	inactive	inactive			

Next, values leading:

IP [1] [µM]	Activity [2]	Activity [3]	Activity [4]	Emax [5] [%]	fraction unbound [6]	fraction unbound [7]	Compound
5.95	inactive	inactive	inactive	34			O=C(O)c1cn(Cc2ccc(-c3ccccc3)cc2)c2nnccc2c1=O
0.58	inactive	inactive	inactive	56	0.008	0.003	O=C(O)c1cn(Cc2ccc(-c3ccccc3)cc2)c2ncccc2c1=O
0.15	inactive	inactive	inactive	90	0.013	0.008	O=C(O)c1cn(Cc2ccc(-c3ccccc3)cc2)c2ccsc2c1=O
0.78	inactive	inactive	inactive	96	0.023	0.023	O=C(O)c1cn(Cc2ccc(-c3ccccc3)cc2)c2nccnc2c1=O
3.5	inactive	inactive	inactive	69			O=C(O)c1cn(Cc2ccc(-c3ccccc3)cc2)c2nsnc2c1=O
1.38	inactive	inactive	inactive	92			O=C(O)c1cn(Cc2ccc(-c3ccccc3)cc2)c2cccnc2c1=O
0.37	inactive	inactive	inactive	78	0.007	0.004	O=C(O)c1cn(Cc2ccc(-c3ccccc3)cc2)c2sccc2c1=O
3.35	inactive	inactive	inactive	76			O=C(O)c1cn(Cc2ccc(-c3ccccc3)cc2)c2csnc2c1=O
87.2	inactive	inactive	inactive	48			O=C(O)c1cn(Cc2ccc(-c3ccccc3)cc2)c2ncncc2c1=O
